Data on two compounds can be found in article PMC3743164 (Chemmedchem, 2013).

For one assay, the system named is M. tuberculosis H37Rv. Briefly: M. tuberculosis H37Rv inhibition assay. The class given is cell-based. To be noted: Mycobacterium tuberculosis, read-out: MIC H37Rv.
For a further assay, the system named is HepG2 cells. The assay is described as follows: HepG2 cytotoxicity assay. It is filed as cell-based. To be noted: Homo sapiens, HepG2, 48 h, read-out: Ctox.: IC50 HepG2. Put shortly: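 HepG2 cells were harvested while actively growing, with monolayers kept ≤50 % confluent, in Eagle's MEM with 10 % FBS, 1 % NEAA and 1 % penicillin/streptomycin. They were seeded at about 3000 cells per well (1.2×10^5 cells mL−1) onto predispensed test compound. Plates were incubated 48 h at 37 °C, 80 % humidity and 5 % CO2, equilibrated 30 min at room temperature, then developed with CellTiter-Glo for 10 min before luminescence reading.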

pIC50: −log10 of the molar value. Converted amounts (≈) assume the structure as drawn. A value given as a limit tells only on which side of the number the result lay.

Broadly, the MIC is the smallest concentration in the dilution series that meets the test's criterion for growth inhibition. One may read the pIC50 as the negative decadic logarithm of the IC50, by convention in mol/L. Regarding `NNC(=O)c1ccncc1` [Isoniazid], the MIC with M. tuberculosis H37Rv is 1.8 µM (≈ 0.247 µg/mL). Further, the pIC50 in the assay on HepG2 cells was 3.68.

Turning to `CO[C@H]1/C=C/O[C@@]2(C)Oc3c(C)c(O)c4c(O)c(c(/C=N/N5CCN(C)CC5)c(O)c4c3C2=O)NC(=O)/C(C)=C\C=C\[C@H](C)[C@H](O)[C@@H](C)[C@@H](O)[C@@H](C)[C@H](OC(C)=O)[C@@H]1C` [Rifampicin], in the assay on M. tuberculosis H37Rv, the MIC amounted to 0.02 µM (≈ 0.0165 µg/mL). Further, the pIC50 in the assay with HepG2 cells was less than 3.59.
